Calls of active or inactive are those of the source. The rule behind the calls is not given here.
Tests used:
Blood [1] = assay: Biodistribution in ICR mouse blood at 925 KBq, iv after 2 mins by gamma counting; format: ADME, organism-based; conditions: in vivo
Method in brief: (§1)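 The ¹⁸F tracer was given iv to normal ICR mice (n = 6 per time point). Animals were killed by cardiac excision under isoflurane at 2 or 30 min. Organs were removed, weighed and γ-counted. %dose/g was calculated against counts of a 100-fold diluted aliquot of the injectate (1% of initial dose), counted at the same time.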

Muscle tissue [2] = assay: Biodistribution in ICR mouse muscle at 925 KBq, iv after 2 mins by gamma counting; format: ADME, organism-based; conditions: in vivo; method in brief: as §1
Kidney [3] = assay: Biodistribution in ICR mouse kidney at 925 KBq, iv after 2 mins by gamma counting; format: ADME, organism-based; conditions: in vivo; method in brief: as §1
Liver [4] = assay: Biodistribution in ICR mouse liver at 925 KBq, iv after 2 mins by gamma counting; format: ADME, organism-based; conditions: in vivo; method in brief: as §1
Brain [5] = assay: Biodistribution in ICR mouse brain at 925 KBq, iv after 2 mins by gamma counting; format: ADME, organism-based; conditions: in vivo; method in brief: as §1
Bone [6] = assay: Biodistribution in ICR mouse bone at 925 KBq, iv after 2 mins by gamma counting; format: ADME, organism-based, Bone element; conditions: in vivo; method in brief: as §1
Blood [7] = assay: Biodistribution in ICR mouse blood at 925 KBq, iv after 30 mins by gamma counting; format: ADME, organism-based; conditions: in vivo, 0.5 h; method in brief: as §1
Muscle tissue [8] = assay: Biodistribution in ICR mouse muscle at 925 KBq, iv after 30 mins by gamma counting; format: ADME, organism-based; conditions: in vivo, 0.5 h; method in brief: as §1
Kidney [9] = assay: Biodistribution in ICR mouse kidney at 925 KBq, iv after 30 mins by gamma counting; format: ADME, organism-based; conditions: in vivo, 0.5 h; method in brief: as §1
Liver [10] = assay: Biodistribution in ICR mouse liver at 925 KBq, iv after 30 mins by gamma counting; format: ADME, organism-based; conditions: in vivo, 0.5 h; method in brief: as §1
Brain [11] = assay: Biodistribution in ICR mouse brain at 925 KBq, iv after 30 mins by gamma counting; format: ADME, organism-based; conditions: in vivo, 0.5 h; method in brief: as §1
Bone [12] = assay: Biodistribution in ICR mouse bone at 925 KBq, iv after 30 mins by gamma counting; format: ADME, organism-based, Bone element; conditions: in vivo, 0.5 h; method in brief: as §1
[13] = target: T1, Amyloid-beta precursor protein (Homo sapiens, UniProt P05067); assay: Displacement of [18F]-amyvid from amyloid-beta aggregates in alzheimer's disease patient brain homogenates after 1 hr; format: tissue-based
Method in brief: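 Competition binding in post-mortem AD brain tissue homogenates against [¹⁸F]5 bound to Aβ aggregates. Results are expressed as inhibition constants (Ki, nM).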

[14] = target: T1, Amyloid-beta precursor protein; assay: Binding affinity to amyloid-beta plaque in cerebral blood vessels of alzheimer's disease patient cerebral amyloid angiopathy region of brain after 1 hr; format: tissue-based; conditions: tested as the 18F-labelled form
Method in brief: (§2)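 Post-mortem occipital sections (20 μm) from frozen brains of confirmed CAA, AD and control subjects. The ¹⁸F-labelled tracer was applied in 40% ethanol for 1 h. Sections were washed twice for 2 min in saturated Li₂CO₃/40% ethanol, once for 2 min in 40% ethanol, then rinsed 30 s in water. Dried sections were exposed to film for 12−18 h and the images digitized.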

[15] = target: T1, Amyloid-beta precursor protein; assay: Binding affinity to amyloid-beta plaque in parenchymal region of alzheimer's disease patient brain after 1 hr; conditions: tested as the 18F-labelled form; method in brief: as §2
[16] = target: T1, Amyloid-beta precursor protein; assay: Binding affinity to amyloid-beta plaque in cerebral blood vessels of normal human cerebral amyloid angiopathy region of brain after 1 hr; format: tissue-based; conditions: tested as the 18F-labelled form; method in brief: as §2
[17] = target: T1, Amyloid-beta precursor protein; assay: Binding affinity to amyloid-beta plaque in parenchymal region of normal human brain after 1 hr; format: tissue-based; conditions: tested as the 18F-labelled form; method in brief: as §2
[18] = target: T1, Amyloid-beta precursor protein; assay: Binding affinity to amyloid-beta plaque in cerebral blood vessels of alzheimer's disease patient cerebral amyloid angiopathy region of brain after 1 hr by autoradiography; format: tissue-based; conditions: tested as the 18F-labelled form; method in brief: as §2
[19] = target: T1, Amyloid-beta precursor protein; assay: Binding affinity to amyloid-beta plaque in cerebral blood vessels of alzheimer's disease patient cerebral amyloid angiopathy region of brain after 1 hr by thioflavin S staining; format: tissue-based; conditions: tested as the 18F-labelled form
Method in brief: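 Adjacent brain sections were fixed 1 h in 10% neutral buffered formalin. Staining was with 0.025% thioflavin S in 40% ethanol for 3−5 min, then differentiation in 50% ethanol. Sections were viewed by fluorescence microscopy.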

T1 sequence (P05067 whole entry): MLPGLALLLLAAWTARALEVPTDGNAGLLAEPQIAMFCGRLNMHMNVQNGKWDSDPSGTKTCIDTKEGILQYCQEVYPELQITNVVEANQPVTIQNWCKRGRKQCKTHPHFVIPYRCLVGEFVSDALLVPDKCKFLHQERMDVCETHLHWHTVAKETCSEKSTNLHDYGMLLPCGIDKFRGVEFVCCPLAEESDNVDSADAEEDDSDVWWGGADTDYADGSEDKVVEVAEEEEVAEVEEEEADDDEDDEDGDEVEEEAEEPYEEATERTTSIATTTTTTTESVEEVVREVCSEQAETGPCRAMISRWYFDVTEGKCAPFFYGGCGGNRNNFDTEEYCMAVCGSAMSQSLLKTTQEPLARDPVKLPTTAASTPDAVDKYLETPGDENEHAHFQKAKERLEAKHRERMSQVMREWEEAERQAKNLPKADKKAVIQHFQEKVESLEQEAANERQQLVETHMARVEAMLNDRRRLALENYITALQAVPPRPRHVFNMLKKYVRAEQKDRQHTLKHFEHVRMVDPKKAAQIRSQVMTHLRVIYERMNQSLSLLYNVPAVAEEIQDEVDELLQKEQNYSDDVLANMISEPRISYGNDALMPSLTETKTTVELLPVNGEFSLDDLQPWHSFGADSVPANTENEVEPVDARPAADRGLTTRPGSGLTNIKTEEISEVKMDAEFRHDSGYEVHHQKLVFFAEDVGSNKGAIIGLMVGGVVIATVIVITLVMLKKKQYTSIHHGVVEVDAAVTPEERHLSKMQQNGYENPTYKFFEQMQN

Compound	Drug uptake (Blood [1]) [% ID/g]	Drug uptake (Muscle tissue [2]) [% ID/g]	Drug uptake (Kidney [3]) [% ID/g]	Drug uptake (Liver [4]) [% ID/g]	Drug uptake (Brain [5]) [% ID/g]	Drug uptake (Bone [6]) [% ID/g]	Drug uptake (Blood [7]) [% ID/g]	Drug uptake (Muscle tissue [8]) [% ID/g]	Drug uptake (Kidney [9]) [% ID/g]	Drug uptake (Liver [10]) [% ID/g]	Drug uptake (Brain [11]) [% ID/g]	Drug uptake (Bone [12]) [% ID/g]	Ki [13] [nM]	further results
CNc1ccc(/C=C/c2ccc(OCCOCCOCC[18F])nc2)cc1 [FLORBETAPIR F 18]	3.14	1.06	10.9	21.5	7.77	1.43	2.8	1.78	6.31	12.9	1.59	1.22		
CNc1ccc(/C=C/c2ccc(OCCOCCOCCOCCOCC(COCCOCCOCCOCCOc3ccc(/C=C/c4ccc(NC)cc4)cn3)OCCF)nc2)cc1													3.24	Activity [14]: Active; Activity [15]: Active; Activity [16]: inactive; Activity [17]: inactive; Activity [18]: Active; Activity [19]: Active
CNc1ccc(/C=C/c2ccc(OCCOCCOCC[18F])cc2)cc1 [FLORBETABEN F18]													2.22	
CNc1ccc(/C=C/c2ccc(OCCOCCOCCOCCOCCOCC(COCCOCCOCCOCCOCCOc3ccc(/C=C/c4ccc(NC)cc4)cn3)OCC[18F])nc2)cc1	2.55	1.3	14.9	33.5	0.4	1.64	1.32	1.62	13.4	20	0.34	1.8		
CNc1ccc(/C=C/c2ccc(OCCOCCOCCOCCNC(=O)CN(CC(=O)NCCOCCOCCOCCOc3ccc(/C=C/c4ccc(NC)cc4)cn3)C(=O)COCCOCCOCCF)nc2)cc1													71.2	
CNc1ccc(/C=C/c2ccc(OCCOCCOCCOCCOCC(COCCOCCOCCOCCOc3ccc(/C=C/c4ccc(NC)cc4)cn3)OCC[18F])nc2)cc1	4.77	0.82	8.13	21.2	0.4	1.3	1.54	1.21	9.36	21.4	0.4	2.34		
CNc1ccc(/C=C/c2ccc(OCCOCCOCCOCCOCCOCC(COCCOCCOCCOCCOCCOc3ccc(/C=C/c4ccc(NC)cc4)cn3)OCCF)nc2)cc1													7.71	
CNc1ccc(/C=C/c2ccc(OCCOCCOCCF)nc2)cc1														Activity [14]: Active; Activity [15]: Active; Activity [16]: inactive; Activity [17]: inactive
CNc1ccc(/C=C/c2ccc(OCCOCCOCCOCCOCCOCCOCC(COCCOCCOCCOCCOCCOCCOc3ccc(/C=C/c4ccc(NC)cc4)cn3)OCC[18F])nc2)cc1	3.12	0.65	13.7	30.2	0.29	1.06	1.4	1.29	11.7	16	0.38	1.36		
CNc1ccc(/C=C/c2ccc(OCCOCCOCCOCCOCCOCCOCC(COCCOCCOCCOCCOCCOCCOc3ccc(/C=C/c4ccc(NC)cc4)cn3)OCCF)nc2)cc1													3.86	
CNc1ccc(/C=C/c2ccc(OCCOCCOCCOCCn3cc(COCC(COCCOCCOCCF)(COCc4cn(CCOCCOCCOCCOc5ccc(/C=C/c6ccc(NC)cc6)cn5)nn4)COCc4cn(CCOCCOCCOCCOc5ccc(/C=C/c6ccc(NC)cc6)cn5)nn4)nn3)nc2)cc1													468	
CNc1ccc(-c2nc3ccc(O)cc3s2)cc1[18F] [FLUTEMETAMOL F 18]													0.74	
CN(C(=O)OC(C)(C)C)c1ccc(/C=C/c2ccc(OCCOCCOCCOCCOCC(COCCOCCOCCOCCOc3ccc(/C=C/c4ccc(N(C)C(=O)OC(C)(C)C)cc4)cn3)OCCF)nc2)cc1													> 1000	
